Only some compounds are listed: those with a hit (about 1.5% of all), similar ones and a draw of the others.
STAT1 inh: STAT1 signaling inhibitors, primary screen, cell-based, HTS, luciferase reporter; AID 920, 2007; inhibition, % at 5.5 µM; 200,000 compounds, 0.35% hits; NIH 3T3 STAT1-luciferase reporter, IFN-gamma, luminescence;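 active = inhibition above a set limit, the mean inhibition across all tested compounds plus 3 SD, cut at about 34% in these data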;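 note: 0% = IFN-gamma with DMSO and 100% = IFN-gamma with 300 µM nifuroxazide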
STAT3 inh-1: IL-6 driven STAT3 reporter inhibitors, primary screen, U3A cells, luciferase, luminescence, MLSCN library; IL-6 STAT3-luciferase reporter; host cell line lacks STAT1; inhibition, % at 5.5 µM; 190,000 compounds, 0.89% hits; AID 862, 2007;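 active = inhibition above the mean inhibition across all screened compounds plus 3 SD, cut at about 44% in these data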;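 note: 0% = DMSO only wells and 100% = 100 µM nifuroxazide control wells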
Platelet DG rel: inhibitors of platelet dense granule secretion, primary screen, cell-based, MLPCN, human platelets; human platelet-rich plasma, SFLLRN dense granule ATP release, luminescence; inhibition, %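 (compounds screened at 7.5 µM in platelet-rich plasma)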; 300,000 compounds, 0.22% hits; AID 1663, 2009;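 active = mean replicate score, as percent of positive control, at or above 50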
PPC-1+TRAIL kill: compounds killing PPC-1 cancer cells with TRAIL present, primary screen, TRAIL potentiator project, ATPLite luminescence, uHTS; cell killing (% activity), % at 4 µM or 5 µM; 220,000 compounds, 0.41% hits; PPC-1 cells + TRAIL, ATPLite viability luminescence;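 active = cell killing above 50% in the first pass at 4 µM, then a duplicate retest at 5 µM averaging 50% or more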;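 note: plate controls were cells with TRAIL plus DMSO for no effect and medium-only wells lacking cells for full effect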
H9c2 TAG inh: inhibitors of triacylglycerol accumulation, primary screen, cell-based, uHTS, fluorescence, H9c2; H9c2 cells, Nile Red lipid (TAG) fluorescence; cells loaded with 200 µM oleic acid; inhibition, % at 12.5 µM; 230,000 compounds, 0.66% hits; AID 651582, 2012;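 active = pattern-corrected inhibition of lipid staining of at least 50% with the nuclear-stain viability signal not falling by more than 50%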;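 note: 0% = DMSO wells and 100% = triacsin C control wells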
Lipid droplet: inhibitors of hepatocyte lipid droplet formation, primary screen, imaging, high-throughput imaging, BODIPY stain; AML12 mouse hepatocytes, oleate lipid droplets; 240,000 compounds, 0.4% hits; inhibition, % at 6.5 µM;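 active = lipid droplet intensity inhibited by at least 50%, with more than 500 cells counted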
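Test system: AML12 hepatocytes (mouse); reagent: oleate loading, 100 µM; dosing: one dose, 6.5 µM compound; incubation: overnight exposure; signal: fluorescence imaging, 20x objective, two fields per well; read-out basis: % inhibition of corrected integrated BODIPY droplet signal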
STAT3 inh-2: STAT3 reporter inhibitors, retest of hits, confirmation, U3A cells, luciferase, luminescence. 1,200 compounds, 45% hits. IL-6 STAT3 luciferase reporter; cell line lacks STAT1. shares compounds with STAT3 inh-1. inhibition, % at 5.7 µM. AID 1265, 2008;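 active = inhibition above the hit cutoff computed for the primary STAT3 screen, cut at about 44% in these data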;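 note: 0% = IL-6 plus DMSO and 100% = IL-6 plus nifuroxazide control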
NFkB inh 2: NF-kB reporter inhibitors in human cells, confirmation, counter-screen for STAT3 inhibitor project, cell-based, HEK293T, luciferase, TNF-alpha stimulus. TNF-alpha induced. 1,200 compounds, 36% hits. shares compounds with STAT3 inh-1. AID 1308, 2008. inhibition, % at 5.7 µM;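 active = inhibition above the mean of solvent-only control wells plus 3 SD, cutoff set per campaign, cut at about 13% in these data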;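 note: 0% = TNF-alpha with DMSO and 100% = TNF-alpha with MG high control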
STAT1 inh 2: STAT1 reporter inhibitors, IFN-gamma induced, confirmation, counter-screen for STAT3 inhibitor project, cell-based, NIH 3T3, luciferase luminescence; shares compounds with STAT3 inh-1; NIH 3T3 STAT1-luciferase reporter; inhibition, % at 5.7 µM; 1,200 compounds, 27% hits; AID 1317, 2008;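 active = inhibition above the mean plus 3 SD of solvent-only control wells, limit set per screening run, cut at about 16% in these data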;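 note: 0% = DMSO with IFN-gamma and 100% = nifuroxazide control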
Starred values were filed as active, the others as inactive.

Results for COc1ccc(NC(=O)c2c(N)no[n+]2[O-])cc1 ?
STAT1 inh: -16.7; STAT3 inh-1: 14.2; Platelet DG rel: 11.5; PPC-1+TRAIL kill: 25.0; H9c2 TAG inh: -4.1; Lipid droplet: 2.5

How did CCOC(=O)C1=C(COC(=O)C(CC)c2ccccc2)NC(=O)NC1C (stereo unspecified) do in these assays?
H9c2 TAG inh: 2.0

What do the screens show for `Cc1ccc(Cn2ncc3c(N4CCN(Cc5ccc(Cl)cc5)CC4)ncnc32)cc1`?
STAT1 inh: 1.3; STAT3 inh-1: 53.9*; Platelet DG rel: 2.6; PPC-1+TRAIL kill: -4.4; H9c2 TAG inh: -1.1; STAT3 inh-2: 48.8*; NFkB inh 2: 25.0*; STAT1 inh 2: 3.0

How did Cc1ccccc1/C=N/Nc1nc2ccccc2[nH]1 do in these assays?
STAT1 inh: -4.8; STAT3 inh-1: 19.3; Platelet DG rel: -1.1; PPC-1+TRAIL kill: -5.3; H9c2 TAG inh: 10.8; Lipid droplet: -3.0

What do the screens show for `Fc1ccc(Sc2ccccc2CNC2=NCCN2)cc1`?
STAT1 inh: 12.7; STAT3 inh-1: 46.0*; Platelet DG rel: -5.2; PPC-1+TRAIL kill: 10.4; Lipid droplet: -20.4; STAT3 inh-2: 29.2; NFkB inh 2: -7.2; STAT1 inh 2: 13.4

Results for NC(=O)c1ccc(N2CCN(S(=O)(=O)c3ccccc3)CC2)c([N+](=O)[O-])c1 ?
STAT1 inh: 24.5; STAT3 inh-1: 72.1*; Platelet DG rel: -5.3; PPC-1+TRAIL kill: 20.5; H9c2 TAG inh: -30.6; Lipid droplet: -4.1; STAT3 inh-2: 70.8*; NFkB inh 2: 23.0*; STAT1 inh 2: 28.3*

Results for Nc1nc(Nc2ccccc2)nc2ccccc12 ?
STAT1 inh: -5.7; STAT3 inh-1: 57.2*; Platelet DG rel: 59.0*; PPC-1+TRAIL kill: 43.2; H9c2 TAG inh: 11.2; STAT3 inh-2: 13.7; NFkB inh 2: -23.0; STAT1 inh 2: -91.9

What do the screens show for `CC1(C(=O)NS(=O)(=O)c2cccc(F)c2)CCN1C(=O)C1CCCCC1` (stereo unspecified)?
H9c2 TAG inh: 6.4

Results for C[C@H](NC(=O)c1ccco1)C(=O)NNC(=O)c1ccc(F)cc1 ?
H9c2 TAG inh: 3.3

Results for O=C(O)CC1=C(O)C(=O)N(c2ccccc2)C1c1ccc(Br)cc1 (stereo unspecified) ?
STAT1 inh: 5.5; STAT3 inh-1: 6.6; Platelet DG rel: -2.8; PPC-1+TRAIL kill: 1.8; H9c2 TAG inh: 14.8

What do the screens show for `CN1CCN(c2ncnc3c2cnn3-c2ccc(Cl)cc2)CC1`?
STAT1 inh: 4.4; STAT3 inh-1: 52.7*; Platelet DG rel: 25.8; PPC-1+TRAIL kill: 6.0; H9c2 TAG inh: 17.2; STAT3 inh-2: 5.1; NFkB inh 2: -16.9; STAT1 inh 2: -97.0

What do the screens show for `COC(=O)c1cccc(OCC(O)Cn2ccnc2)c1` (stereo unspecified)?
STAT1 inh: -8.3; STAT3 inh-1: -0.2; Platelet DG rel: 8.7; PPC-1+TRAIL kill: 3.0; H9c2 TAG inh: 2.9

How did CC1(C(=O)NCC2CCOCC2)Cc2c(-c3cccc(C(F)(F)F)c3)ccnc2O1 (stereo unspecified) do in these assays?
H9c2 TAG inh: 38.8

Screening data: PubChem BioAssay, several laboratories
